ChEMBL document CHEMBL5385965, “Discovery of novel positive allosteric modulators targeting GluN1/2A NMDARs as anti-stroke therapeutic agents” (RSC Med Chem, 2024)
Active and inactive are the calls of the source. The calls are words filed in the database; no cut-off is given here.

Tested on: PC-12
Test: Neuroprotective activity against glutamate-induced excitotoxicity in rat PC12 cells assessed as cell viability at 1 uM preincubated for 4 hrs followed by glutamate treatment for 24 hrs by CCK8 assay (reference value: 43.19 +/- 2.98 %)
Format: functional
Conditions: time 28 hrs, read-out: Activity

Compound	viability at 1 µM [%]
COCCCOc1ccnc(C[S+]([O-])c2nc3ccccc3[nH]2)c1C (stereo not drawn) [RABEPRAZOLE]	66.7
O=C(/C=C/C=C/c1ccc2c(c1)OCO2)N1CCCCC1 [PIPERINE]	57.3
COc1cc(OC/C=C(\C)CCC=C(C)C)c2ccc(=O)oc2c1	69
COc1cc(/C=C/C(=O)NCC(O)c2ccc(O)cc2)ccc1O (stereo not drawn)	66.5
N[C@@H](CC(=O)N1CCn2c(nnc2C(F)(F)F)C1)Cc1cc(F)c(F)cc1F [SITAGLIPTIN]	69.5
COc1cc(CNC(=O)CCCCCCC(C)C)ccc1O [DIHYDROCAPSAICIN]	76.1

Tested on: HT-22
Test: Neuroprotective activity against glutamate-induced excitotoxicity in mouse HT-22 cells assessed as cell viability at 1 uM preincubated for 4 hrs followed by glutamate treatment for 24 hrs by CCK8 assay (reference value: 35.56 +/- 2.12 %)
Format: functional
Conditions: time 28 hrs, read-out: Activity

Compound	viability at 1 µM [%]
COCCCOc1ccnc(C[S+]([O-])c2nc3ccccc3[nH]2)c1C (stereo not drawn) [RABEPRAZOLE]	76.5
O=C(/C=C/C=C/c1ccc2c(c1)OCO2)N1CCCCC1 [PIPERINE]	87.8
COc1cc(OC/C=C(\C)CCC=C(C)C)c2ccc(=O)oc2c1	69
COc1cc(/C=C/C(=O)NCC(O)c2ccc(O)cc2)ccc1O (stereo not drawn)	77.6
N[C@@H](CC(=O)N1CCn2c(nnc2C(F)(F)F)C1)Cc1cc(F)c(F)cc1F [SITAGLIPTIN]	71
COc1cc(CNC(=O)CCCCCCC(C)C)ccc1O [DIHYDROCAPSAICIN]	95.4

Target: Glutamate NMDA receptor; GRIN1/GRIN2B (Homo sapiens) (UniProt Q05586+Q13224)
Test: Positive allosteric modulation of GluN1/N2B (unknown origin) transfected in HEK293 cells assessed as potentiation of Glu/Gly-induced calcium influx by Cal-520 AM dye based assay
Format: cell-based
Conditions: not given
How it was run: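 HEK293 cells were co-transfected 1:1 with GluN1 plus GluN2A or GluN2B at 90% confluence and seeded 40 000/well on poly-D-lysine plates overnight. Cells were loaded with Cal-520 AM for 1.5 h at 37 °C, and compounds were tested at 10 μM. Responses to Glu (2 mM)/Gly (100 μM) were recorded in HEPES-buffered Tyrode's (pH 7.2) at Ex 485/Em 515 nm every 1.6 s, expressed as area under the FMAX/F0 curve.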

Compound	Activity
COCCCOc1ccnc(C[S+]([O-])c2nc3ccccc3[nH]2)c1C (stereo not drawn) [RABEPRAZOLE]	inactive
COc1cc(OC/C=C(\C)CCC=C(C)C)c2ccc(=O)oc2c1	inactive
COc1cc(/C=C/C(=O)NCC(O)c2ccc(O)cc2)ccc1O (stereo not drawn)	inactive
COc1cc(CNC(=O)CCCCCCC(C)C)ccc1O [DIHYDROCAPSAICIN]	inactive

The next lines start with the values.

Activity	Compound
inactive	O=C(/C=C/C=C/c1ccc2c(c1)OCO2)N1CCCCC1 [PIPERINE]
inactive	N[C@@H](CC(=O)N1CCn2c(nnc2C(F)(F)F)C1)Cc1cc(F)c(F)cc1F [SITAGLIPTIN]

Tested on: PC-12
Test: Neuroprotective activity against glutamate-induced excitotoxicity in rat PC12 cells assessed as cell viability at 10 uM preincubated for 4 hrs followed by glutamate treatment for 24 hrs by CCK8 assay (reference value: 43.75 +/- 2.04 %)
Format: functional
Conditions: time 28 hrs, read-out: Activity

Compound	viability at 10 µM [%]
COCCCOc1ccnc(C[S+]([O-])c2nc3ccccc3[nH]2)c1C (stereo not drawn) [RABEPRAZOLE]	60.9
O=C(/C=C/C=C/c1ccc2c(c1)OCO2)N1CCCCC1 [PIPERINE]	35.2
COc1cc(OC/C=C(\C)CCC=C(C)C)c2ccc(=O)oc2c1	70.1
COc1cc(/C=C/C(=O)NCC(O)c2ccc(O)cc2)ccc1O (stereo not drawn)	62.8
N[C@@H](CC(=O)N1CCn2c(nnc2C(F)(F)F)C1)Cc1cc(F)c(F)cc1F [SITAGLIPTIN]	77.8
COc1cc(CNC(=O)CCCCCCC(C)C)ccc1O [DIHYDROCAPSAICIN]	102

Tested on: PC-12
Test: Neuroprotective activity against glutamate-induced excitotoxicity in rat PC12 cells assessed as cell viability at 0.1 uM preincubated for 4 hrs followed by glutamate treatment for 24 hrs by CCK8 assay (reference value: 44.89 +/- 2.08 %)
Format: functional
Conditions: time 28 hrs, read-out: Activity

Compound	viability at 0.1 µM [%]
COCCCOc1ccnc(C[S+]([O-])c2nc3ccccc3[nH]2)c1C (stereo not drawn) [RABEPRAZOLE]	64.7
O=C(/C=C/C=C/c1ccc2c(c1)OCO2)N1CCCCC1 [PIPERINE]	66.2
COc1cc(OC/C=C(\C)CCC=C(C)C)c2ccc(=O)oc2c1	67.4
COc1cc(/C=C/C(=O)NCC(O)c2ccc(O)cc2)ccc1O (stereo not drawn)	64.2
N[C@@H](CC(=O)N1CCn2c(nnc2C(F)(F)F)C1)Cc1cc(F)c(F)cc1F [SITAGLIPTIN]	62.6
COc1cc(CNC(=O)CCCCCCC(C)C)ccc1O [DIHYDROCAPSAICIN]	66.1

Tested on: HT-22
Test: Neuroprotective activity against glutamate-induced excitotoxicity in mouse HT-22 cells assessed as cell viability at 0.1 uM preincubated for 4 hrs followed by glutamate treatment for 24 hrs by CCK8 assay (reference value: 30.31 +/- 2.02 %)
Format: functional
Conditions: time 28 hrs, read-out: Activity

Compound	viability at 0.1 µM [%]
COCCCOc1ccnc(C[S+]([O-])c2nc3ccccc3[nH]2)c1C (stereo not drawn) [RABEPRAZOLE]	39.9
O=C(/C=C/C=C/c1ccc2c(c1)OCO2)N1CCCCC1 [PIPERINE]	36.5
COc1cc(OC/C=C(\C)CCC=C(C)C)c2ccc(=O)oc2c1	34.9
COc1cc(/C=C/C(=O)NCC(O)c2ccc(O)cc2)ccc1O (stereo not drawn)	42.7
N[C@@H](CC(=O)N1CCn2c(nnc2C(F)(F)F)C1)Cc1cc(F)c(F)cc1F [SITAGLIPTIN]	24.8
COc1cc(CNC(=O)CCCCCCC(C)C)ccc1O [DIHYDROCAPSAICIN]	32.6

Tested on: not listed separately
Test: Cytotoxicity against rat PC12 cells assessed as cell viability at 10 uM incubated for 4 hrs by CCK8 assay relative to control
Format: toxicity, cell-based, PC-12
Conditions: read-out: Activity

Compound	viability at 4 h, 10 µM [%]
COCCCOc1ccnc(C[S+]([O-])c2nc3ccccc3[nH]2)c1C (stereo not drawn) [RABEPRAZOLE]	93.2
O=C(/C=C/C=C/c1ccc2c(c1)OCO2)N1CCCCC1 [PIPERINE]	98.3
COc1cc(OC/C=C(\C)CCC=C(C)C)c2ccc(=O)oc2c1	74.7
COc1cc(/C=C/C(=O)NCC(O)c2ccc(O)cc2)ccc1O (stereo not drawn)	96.6
N[C@@H](CC(=O)N1CCn2c(nnc2C(F)(F)F)C1)Cc1cc(F)c(F)cc1F [SITAGLIPTIN]	95.5
COc1cc(CNC(=O)CCCCCCC(C)C)ccc1O [DIHYDROCAPSAICIN]	104

Tested on: HT-22
Test: Neuroprotective activity against glutamate-induced excitotoxicity in mouse HT-22 cells assessed as cell viability at 10 uM preincubated for 4 hrs followed by glutamate treatment for 24 hrs by CCK8 assay (reference value: 34.80 +/- 4.02 %)
Format: functional
Conditions: time 28 hrs, read-out: Activity

Compound	viability at 10 µM [%]
COCCCOc1ccnc(C[S+]([O-])c2nc3ccccc3[nH]2)c1C (stereo not drawn) [RABEPRAZOLE]	16
O=C(/C=C/C=C/c1ccc2c(c1)OCO2)N1CCCCC1 [PIPERINE]	24.5
COc1cc(OC/C=C(\C)CCC=C(C)C)c2ccc(=O)oc2c1	41.4
COc1cc(/C=C/C(=O)NCC(O)c2ccc(O)cc2)ccc1O (stereo not drawn)	39.6
N[C@@H](CC(=O)N1CCn2c(nnc2C(F)(F)F)C1)Cc1cc(F)c(F)cc1F [SITAGLIPTIN]	52.4
COc1cc(CNC(=O)CCCCCCC(C)C)ccc1O [DIHYDROCAPSAICIN]	43.3
